Results from PMC6420060 (ACS applied materials & interfaces, 2018).

How the values were obtained:
Format in all cases: physicochemical
[1] = Permeation into trapped giant unilamellar vesicles measured by FCS; conditions: 20 nM; for permeation into individual GUVs: 20% POPS
Method in brief: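 POPC/POPS (4:1) GUVs, sucrose inside and glucose outside, ± 10 μM Ru complex for about 45 min. Held in BSA-coated microfluidic hydrodynamic traps with valves pressurised to 2 bar. 20 nM calcein in hosting buffer flushed in, valves reopened, static or under flow. After 30 min, FCS used a 488 nm laser at 60 μW. Curves fitted with a triplet term and corrected for buffer background. Permeation taken as N inside versus outside per vesicle.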

[2] = GUV size after incorporation of Ru; conditions: all samples pooled
Method in brief: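 GUVs (POPC:POPS 4:1) made by emulsion transfer: 1 M sucrose/140 mM KCl/10 mM HEPES pH 7.4 inside, 1 M glucose/140 mM NaCl/10 mM HEPES outside. Incubated with 10 μM (final) Ru complex, typically 45 min, ± 200 μM (final) potassium ferricyanide. Imaged under a 60× water-immersion objective. Diameter taken at the z-plane of largest size, averaged over x and y. All vesicles pooled into histograms.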

[3] = ζ-Potential of GUVs after incubation with Ru; conditions: GUVs containing 1 M sucrose measured in 1 M glucose, Zetasizer Nano ZSP

Molecule	permeation into individual GUVs ([1]; with Ru(C17)2^2+, sub-20 μm vesicle diameters)	permeation into individual GUVs under flow ([1]; without Ru(C17)2^2+, nominal flow rates of 2, 5, 8, and 11 μL/min, larger vesicles (above 20 μm))	permeation into individual GUVs ([1]; without Ru(C17)2^2+, vesicle diameter 20 μm)	permeation into individual GUVs ([1]; without Ru(C17)2^2+, vesicle diameter down to 10 μm) [%]	vesicle diameter with Ru(C17)2^2+ and addition of potassium ferricyanide [2] [µm]	vesicle diameter upon incorporation of Ru(C17)2^2+ ([2]; 23.0 ± 6.6 without Ru(C17)2^2+) [nm]	ζ-potential of GUVs after incubation with Ru(C17)2^2+ ([3]; start of the period, pure GUVs with 20% POPS −90.8 ± 3.3 mV) [mV]	ζ-potential of GUVs after incubation with Ru(C17)2^2+ ([3]; up to 9 h after incubation) [mV]
O=C(O)CN(CC(=O)O)Cc1cc2c(cc1O)Oc1cc(O)c(CN(CC(=O)O)CC(=O)O)cc1C21OC(=O)c2ccccc21 [calcein]	below 30%	below 10%	below 10%	60				
dihepta-decylated tris(bipyridine)ruthenium(II) complex [Ru(C17)2^2+]					15.8 ± 3.8	17.9 ± 4.8	−11.7 ± 4.8	−18.5 ± 2.6
